# Calls of active or inactive are those of the source. The calls are words filed in the database; no cut-off is given here. Positions of bridges follow the written chain, without caps; N, C: chain ends. Non-standard residues stand in square brackets, D forms with d. Residues, ends and D or L forms follow the SMILES beside them. *: point of attachment. X1 = CC[C@H](C)CCCCC(=O)*; Dab = NCC[C@H](N)C(=O)O
# Legend:
# Escherichia coli [1] = assay: Binding affinity to His6-tagged Escherichia coli FabF C163Q mutant expressed in Escherichia coli BL21 (DE3) assessed Gibbs free energy change measured after 200 sec by isothermal titration calorimetry
# Summary of the method: (§1)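 Ligands were dissolved in PBS (10 mM, pH 7.4) and titrated into E. coli FabF(C163Q) in the same buffer. Protein was at 12 or 14 μM and ligand at 250 μM. Thermodynamic parameters (ΔH, ΔS, ΔG, Kd, n) were calculated from the heat of binding. Runs were done at least three times; one representative run was used.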
# Staphylococcus aureus [2] = assay: Antibacterial activity against Staphylococcus aureus ATCC 29213 assessed as inhibition of bacterial growth measured after 16 hrs by agar plate dilution method; assay type: functional
# Summary of the method: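 MIC determined by plate dilution against the reference strain; values from at least two independent experiments.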
# Staphylococcus aureus [3] = assay: Antibacterial activity against methicillin sensitive Staphylococcus aureus assessed as inhibition of bacterial growth measured after 16 hrs by agar plate dilution method; assay type: functional
# Summary of the method: (§2)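 Clinical MSSA and MRSA strains isolated from local hospitals; MIC determined by plate dilution; data from at least two independent experiments.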
# Escherichia coli [4] = assay: Binding affinity to His6-tagged Escherichia coli FabF C163Q mutant expressed in Escherichia coli BL21 (DE3) assessed as change in enthalpy measured after 200 sec by isothermal titration calorimetry; summary of the method: as §1
# Enterococcus faecalis = assay: Antibacterial activity against Enterococcus faecalis ATCC 29212 assessed as inhibition of bacterial growth measured after 16 hrs by agar plate dilution method; assay type: functional
# Escherichia coli [5] = assay: Binding affinity to His6-tagged Escherichia coli FabF C163Q mutant expressed in Escherichia coli BL21 (DE3) assessed as stoichiometry ratio measured after 200 sec by isothermal titration calorimetry; summary of the method: as §1
# Staphylococcus aureus [6] = assay: Antibacterial activity against methicillin resistant Staphylococcus aureus assessed as inhibition of bacterial growth measured after 16 hrs by agar plate dilution method; assay type: functional; summary of the method: as §2
# [7] = Binding affinity to His6-tagged Escherichia coli FabF C163Q mutant expressed in Escherichia coli BL21 (DE3) assessed as binding constant measured after 200 sec by isothermal titration calorimetry; summary of the method: as §1
# Escherichia coli [8] = assay: Binding affinity to His6-tagged Escherichia coli FabF C163Q mutant expressed in Escherichia coli BL21 (DE3) assessed as change in entropy measured after 200 sec by isothermal titration calorimetry; summary of the method: as §1
# Staphylococcus aureus [9] = assay: Antibacterial activity against methicillin resistant Staphylococcus aureus assessed as inhibition of bacterial growth measured after 18 hrs in presence of 10% human serum by resazurin dye based broth dilution assay; assay type: functional
# Escherichia coli [10] = assay: Antibacterial activity against Escherichia coli harboring delta tolC mutant assessed as inhibition of bacterial growth measured after 16 hrs by agar plate dilution method; assay type: functional
# Staphylococcus aureus [11] = assay: Inhibition of Staphylococcus aureus FabH A81V/A111T mutant assessed as bacterial growth inhibition measured after 18 hrs by resazurin dye based broth dilution assay
# Summary of the method: (§3)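 S. aureus strains carrying point mutations in the FabH active site; MIC determined by broth dilution; data from at least two independent experiments.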
# Staphylococcus aureus [12] = assay: Inhibition of Staphylococcus aureus FabH A81V mutant assessed as bacterial growth inhibition measured after 18 hrs by resazurin dye based broth dilution assay; summary of the method: as §3
# Staphylococcus aureus [13] = assay: Antibacterial activity against methicillin resistant Staphylococcus aureus infected in C57BL/6J mouse model of peritonitis assessed as mouse survival at 10 mg/kg, ip administered at 1 and 5 hrs post infection; assay type: functional, organism-based
# Summary of the method: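 Female C57BL/6J mice infected intraperitoneally with 1.5–2.0 × 10^7 CFU MRSA in 5% w/v hog gastric mucin; n = 5 per group; intraperitoneal treatment at 10 mg/kg at 1 and 5 h post-infection; vancomycin 10 mg/kg as control; survival and kidney bacterial load recorded.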
# Escherichia coli [14] = assay: Binding affinity to His6-tagged Escherichia coli FabH expressed in Escherichia coli BL21 (DE3) assessed as decrease in melting temperature at 10 uM by SYPRO orange based differential scanning fluorimetry
# Summary of the method: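 Purified E. coli FabH melting curves were recorded with and without ligand by thermal-shift fluorometry in 1.0 M Tris-HCl, pH 6.8, a buffer chosen from seven screened. ΔTm was taken from the Tm shift; n = 4.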
# [15] = biological target: T1, 3-oxoacyl-[acyl-carrier-protein] synthase 2 (Staphylococcus aureus) (UniProt Q5TKS0); assay: Binding affinity to His6-tagged Staphylococcus aureus FabF expressed in Escherichia coli BL21 (DE3) assessed as decrease in melting temperature at 10 uM by SYPRO orange based differential scanning fluorimetry
# T1 sequence (whole entry): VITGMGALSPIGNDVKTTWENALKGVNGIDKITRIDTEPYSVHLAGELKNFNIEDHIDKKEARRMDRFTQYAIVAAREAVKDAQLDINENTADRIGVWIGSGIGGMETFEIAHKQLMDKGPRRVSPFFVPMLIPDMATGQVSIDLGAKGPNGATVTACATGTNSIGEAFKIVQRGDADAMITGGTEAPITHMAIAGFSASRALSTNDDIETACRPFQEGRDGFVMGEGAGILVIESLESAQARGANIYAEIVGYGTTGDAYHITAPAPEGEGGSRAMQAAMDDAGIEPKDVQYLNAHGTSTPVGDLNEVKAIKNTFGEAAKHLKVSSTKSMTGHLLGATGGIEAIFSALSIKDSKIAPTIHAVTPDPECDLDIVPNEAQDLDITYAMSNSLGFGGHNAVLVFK
# Summary of the method: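 S. aureus FabF melting curves were measured by DSF in 20 mM HEPES, 180 mM NaCl, pH 7.5, a buffer selected by screening seven buffers. ΔTm was derived from the melting-temperature shift caused by ligand; n = 4.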
# Staphylococcus aureus [16] = assay: Antibacterial activity against methicillin resistant Staphylococcus aureus infected in C57BL/6J mouse model of peritonitis assessed as mouse survival when infected with 2.5x10^7 CFU bacteria at 10 mg/kg, ip administered at 1 and 5 hrs post infection; assay type: functional, organism-based
# Summary of the method: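 Female C57BL/6J mice given a higher intraperitoneal MRSA inoculum of 2.5 × 10^7 CFU; intraperitoneal treatment at 1 and 5 h post-infection; survival recorded.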
SMILES,deltaG (Escherichia coli [1]),MIC (Staphylococcus aureus [2]),MIC (Staphylococcus aureus [3]),deltaH (Escherichia coli [4]),MIC (Enterococcus faecalis),Ratio (Escherichia coli [5]),MIC (Staphylococcus aureus [6]),Kd [7],-TdeltaS (Escherichia coli [8]),MIC (Staphylococcus aureus [9]),MIC (Escherichia coli [10]),MIC (Staphylococcus aureus [11]),MIC (Staphylococcus aureus [12]),Activity (Staphylococcus aureus [13]),Activity (Escherichia coli [14]),Activity [15],Activity (Staphylococcus aureus [16])
C[C@]12C[C@@]34C=CC(=O)[C@@](C)(CCC(=O)Nc5c(O)ccc(C(=O)O)c5O)[C@@H]3[C@H](C[C@@H]1C4)O2,-10 kcal/mol,1 µg/mL,0.5 µg/mL,-2.06 kcal/mol,2 µg/mL,1.16,1 µg/mL,17.3 nM,-7.95 kcal/mol,2 µg/mL,32 µg/mL,> 32 µg/mL,> 32 µg/mL,–,–,–,–
C=C1C[C@]23C=C(SC4CCCCC4)C(=O)[C@@](C)(CCC(=O)Nc4c(O)ccc(C(=O)O)c4O)[C@@H]2C[C@H]1CC3,–,2 µg/mL,2 µg/mL,–,–,–,2 µg/mL,–,–,–,–,–,–,inactive,Active,Active,–
CC1(C)S[C@@H]2[C@H](NC(=O)[C@H](N)c3ccccc3)C(=O)N2[C@H]1C(=O)O,–,–,–,–,–,–,–,–,–,–,–,32 µg/mL,16 µg/mL,–,–,–,–
CC[C@H](C)CCCCC(=O)N[C@@H](CCN)C(=O)N[C@H](C(=O)N[C@@H](CCN)C(=O)N[C@H]1CCNC(=O)[C@H]([C@@H](C)O)NC(=O)[C@H](CCN)NC(=O)[C@H](CCN)NC(=O)[C@H](CC(C)C)NC(=O)[C@@H](Cc2ccccc2)NC(=O)[C@H](CCN)NC1=O)[C@@H](C)O (X1-[Dab]T[Dab][Dab][Dab][dF]L[Dab][Dab]T; lactam 4-C),–,–,–,–,–,–,–,–,–,–,4 µg/mL,–,–,–,–,–,–
"C=C1C[C@]23C=C(Sc4ccoc4C)C(=O)[C@@](C)(CCC(=O)Nc4c(O)ccc(C(=O)O)c4O)[C@@H]2CC1CC3 (single isomer, unassigned)",–,2 µg/mL,1 µg/mL,–,2 µg/mL,–,1 µg/mL,–,–,16 µg/mL,> 32 µg/mL,8 µg/mL,8 µg/mL,–,Active,Active,inactive
"C=C1C[C@]23C=C(SCCC)C(=O)[C@@](C)(CCC(=O)Nc4c(O)ccc(C(=O)O)c4O)[C@@H]2CC1CC3 (single isomer, unassigned)",–,8 µg/mL,4 µg/mL,–,–,–,4 µg/mL,–,–,–,–,–,–,–,Active,Active,–
"C=C1C[C@]23C=C(Sc4ccccn4)C(=O)[C@@](C)(CCC(=O)Nc4c(O)ccc(C(=O)O)c4O)[C@@H]2CC1CC3 (single isomer, unassigned)",–,4 µg/mL,2 µg/mL,–,–,–,2 µg/mL,–,–,–,–,–,–,–,Active,Active,–
"C=C1C[C@]23C=C(Sc4ccc(I)cc4)C(=O)[C@@](C)(CCC(=O)Nc4c(O)ccc(C(=O)O)c4O)[C@@H]2CC1CC3 (single isomer, unassigned)",–,8 µg/mL,4 µg/mL,–,–,–,4 µg/mL,–,–,–,–,–,–,–,Active,Active,–
"C=C1C[C@]23C=C(SC(C)(C)C)C(=O)[C@@](C)(CCC(=O)Nc4c(O)ccc(C(=O)O)c4O)[C@@H]2CC1CC3 (single isomer, unassigned)",–,16 µg/mL,8 µg/mL,–,–,–,8 µg/mL,–,–,–,–,–,–,–,Active,Active,–
"C=C1C[C@]23C=C(Sc4ccc(Br)cc4)C(=O)[C@@](C)(CCC(=O)Nc4c(O)ccc(C(=O)O)c4O)[C@@H]2CC1CC3 (single isomer, unassigned)",–,4 µg/mL,1 µg/mL,–,2 µg/mL,–,1 µg/mL,–,–,16 µg/mL,> 32 µg/mL,4 µg/mL,8 µg/mL,–,Active,Active,–
"C=C1C[C@]23C=C(Sc4ccc(C)cc4)C(=O)[C@@](C)(CCC(=O)Nc4c(O)ccc(C(=O)O)c4O)[C@@H]2CC1CC3 (single isomer, unassigned)",–,4 µg/mL,2 µg/mL,–,2 µg/mL,–,1 µg/mL,–,–,> 32 µg/mL,> 32 µg/mL,16 µg/mL,16 µg/mL,–,Active,Active,–
"C=C1C[C@]23C=C(Sc4ccccc4C)C(=O)[C@@](C)(CCC(=O)Nc4c(O)ccc(C(=O)O)c4O)[C@@H]2CC1CC3 (single isomer, unassigned)",–,1 µg/mL,1 µg/mL,–,2 µg/mL,–,1 µg/mL,–,–,32 µg/mL,> 32 µg/mL,4 µg/mL,4 µg/mL,–,Active,Active,–
"C=C1C[C@]23C=C(Sc4cccs4)C(=O)[C@@](C)(CCC(=O)Nc4c(O)ccc(C(=O)O)c4O)[C@@H]2CC1CC3 (single isomer, unassigned)",–,2 µg/mL,2 µg/mL,–,–,–,2 µg/mL,–,–,–,–,–,–,–,Active,Active,–
"C=C1C[C@]23C=C(SCc4ccccc4)C(=O)[C@@](C)(CCC(=O)Nc4c(O)ccc(C(=O)O)c4O)[C@@H]2CC1CC3 (single isomer, unassigned)",–,2 µg/mL,1 µg/mL,–,2 µg/mL,–,1 µg/mL,–,–,16 µg/mL,> 32 µg/mL,4 µg/mL,8 µg/mL,–,Active,Active,inactive
"C=C1C[C@]23C=C(Sc4ncccn4)C(=O)[C@@](C)(CCC(=O)Nc4c(O)ccc(C(=O)O)c4O)[C@@H]2CC1CC3 (single isomer, unassigned)",–,16 µg/mL,8 µg/mL,–,–,–,8 µg/mL,–,–,–,–,–,–,–,Active,Active,–
"C=C1C[C@]23C=C(SCCO)C(=O)[C@@](C)(CCC(=O)Nc4c(O)ccc(C(=O)O)c4O)[C@@H]2CC1CC3 (single isomer, unassigned)",-8.8 kcal/mol,8 µg/mL,32 µg/mL,-1.09 kcal/mol,2 µg/mL,1.17,> 32 µg/mL,223 nM,-7.72 kcal/mol,> 32 µg/mL,> 32 µg/mL,> 32 µg/mL,> 32 µg/mL,–,–,–,–
"C=C1C[C@@]23CCC1C[C@H]2[C@](C)(CCC(=O)Nc1c(O)ccc(C(=O)O)c1O)C(=O)[C@@H]1O[C@@H]13 (single isomer, unassigned)",-9.25 kcal/mol,8 µg/mL,4 µg/mL,-1.66 kcal/mol,2 µg/mL,1.17,4 µg/mL,102 nM,-7.59 kcal/mol,16 µg/mL,4 µg/mL,> 32 µg/mL,> 32 µg/mL,–,Active,Active,–
CC(=O)NC[C@H]1CN(c2ccc(N3CCOCC3)c(F)c2)C(=O)O1 [LINEZOLID],–,0.5 µg/mL,0.5 µg/mL,–,0.5 µg/mL,–,0.5 µg/mL,–,–,–,–,–,–,–,–,–,–

# Reference: ChEMBL document CHEMBL4765495, “Semisynthesis and Biological Evaluation of Platencin Thioether Derivatives: Dual FabF and FabH Inhibitors against MRSA” (ACS Med Chem Lett, 2021)
